KCNK9 inh: blocks the human KCNK9 two-pore domain potassium channel | Q9NPC2 | HEK293 KCNK9, FluxOR thallium flux fluorescence; active compounds read low | B-score at 10 µM | 310,000 tested, 1.2% active | AID 488922;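 active = ratio B-score over 3 SD below the library mean, with starting fluorescence within 5 SD of its mean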;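 note: negative B-score means less thallium flux so channel inhibition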
KCNQ1 pot: potentiators or activators of human KCNQ1 potassium channel; P51787; CHO-K1 KCNQ1, thallium flux FluxOR fluorescence; active compounds read high; B-score at 10 µM; 310,000 tested, 0.35% active; AID 2648;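 active = fluorescence ratio B-score, a plate-corrected score, at least three library SD, with initial intensity B-score within 5 SD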
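Test system: CHO-K1 cells stably expressing KCNQ1 / Medium: assay buffer / Also added: depolarizing K+/Tl+ stimulus, K2SO4 and Tl2SO4 each 12.5 mM in 5x stock / Incubation: 90 min dye loading and 20 min compound exposure, both at room temperature / Signal: thallium influx via FluxOR fluorescence, kinetic imaging / Evaluation: B score of baseline-normalized fluorescence ratio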
KCNK3 inh: human KCNK3 channel inhibition, primary screen; O14649; CHO-KCNK3 thallium flux, FluxOR fluorescence; active compounds read low; B-score at 10 µM; 340,000 tested, 0.84% active; AID 602410;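 active = B-score under library mean minus 4 SD, starting fluorescence ratio at most library mean plus 5 SD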;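 note: more negative B-score means stronger inhibition of thallium flux through KCNK3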
hERG rescue: hERG (human) protection from proarrhythmic block; Q12809; activation (rescue from dofetilide block), less the hit threshold, % at 10 µM; CHO-hERG, FluxOR thallium flux, dofetilide IC70 present; 310,000 tested, 0.51% active;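 active = activation above the mean of controls blocked by dofetilide plus 5 SD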;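 note: thallium influx through hERG after potassium depolarization seen as dye fluorescence rise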
KCNQ1 block: human KCNQ1 channel inhibition; P51787; 310,000 tested, 1.3% active; CHO-K1 KCNQ1, FluxOR thallium flux fluorescence; active compounds read high; B-score at 10 µM; AID 2642;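 active = compounds whose thallium flux B-score, printed positive for inhibition, exceeds three library SD while starting fluorescence stays within three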;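 note: channel opened by potassium depolarization with thallium stimulus after 20 min compound exposure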
Cl transport mod: modulates chloride dependent transport by human KCC2. KCC2 cells, thallium flux FluoZin-2 fluorescence. B-score of Tl+ flux slope (higher = more flux/activation; lower = inhibition) at 10 µM. 190,000 tested, 2.2% active;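 active = thallium flux slope and its plate-corrected score both differing from the plate sample mean at a set confidence after two filtering rounds, in either direction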;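 note: slope of fluorescence scaled to starting intensity during 10 to 20 s after thallium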
Target sequence (Q9H2X9 whole entry, looked up): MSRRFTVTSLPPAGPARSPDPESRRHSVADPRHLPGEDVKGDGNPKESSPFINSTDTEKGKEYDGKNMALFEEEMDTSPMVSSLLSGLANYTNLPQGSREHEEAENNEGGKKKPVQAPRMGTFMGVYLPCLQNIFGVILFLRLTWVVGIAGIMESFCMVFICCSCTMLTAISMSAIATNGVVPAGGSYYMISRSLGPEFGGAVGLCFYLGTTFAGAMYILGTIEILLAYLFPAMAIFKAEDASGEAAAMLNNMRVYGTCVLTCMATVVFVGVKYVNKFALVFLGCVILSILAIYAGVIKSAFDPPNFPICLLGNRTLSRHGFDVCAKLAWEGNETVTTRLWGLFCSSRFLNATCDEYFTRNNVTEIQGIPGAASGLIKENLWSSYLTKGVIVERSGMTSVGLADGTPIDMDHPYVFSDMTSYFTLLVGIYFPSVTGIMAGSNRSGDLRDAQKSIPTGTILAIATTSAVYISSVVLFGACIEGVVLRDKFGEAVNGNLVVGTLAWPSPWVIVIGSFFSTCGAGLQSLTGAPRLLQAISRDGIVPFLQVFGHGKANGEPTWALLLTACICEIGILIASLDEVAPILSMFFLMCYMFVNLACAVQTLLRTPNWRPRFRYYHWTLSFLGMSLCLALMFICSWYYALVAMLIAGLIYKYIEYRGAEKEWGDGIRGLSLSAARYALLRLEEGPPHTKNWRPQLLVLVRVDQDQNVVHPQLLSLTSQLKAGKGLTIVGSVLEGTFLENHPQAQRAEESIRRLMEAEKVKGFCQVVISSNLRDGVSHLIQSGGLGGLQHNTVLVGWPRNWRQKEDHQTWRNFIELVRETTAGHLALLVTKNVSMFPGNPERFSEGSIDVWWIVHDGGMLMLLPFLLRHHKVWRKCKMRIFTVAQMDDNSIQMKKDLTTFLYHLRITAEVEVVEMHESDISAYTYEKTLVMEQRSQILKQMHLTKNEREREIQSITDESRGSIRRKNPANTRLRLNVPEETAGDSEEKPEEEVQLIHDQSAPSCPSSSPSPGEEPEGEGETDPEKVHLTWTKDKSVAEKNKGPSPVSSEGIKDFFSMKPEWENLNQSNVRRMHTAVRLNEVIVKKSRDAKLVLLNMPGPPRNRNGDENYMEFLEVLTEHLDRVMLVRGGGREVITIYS
KCNK9 block conf: confirmation of human KCNK9 potassium channel inhibitors | shares compounds with KCNK9 inh | HEK293 KCNK9 cells, FluxOR thallium flux fluorescence | inhibition, % at 10 µM | 4,900 tested, 43% active | AID 492992;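 active = thallium signal inhibited by more than 5 SD of the compound-free buffer control wells, on both duplicate plates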;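 note: 0% = assay buffer control wells without compound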
Kir2-1 spec: mouse Kir2.1 off-target activity of KCNK9 modulators; shares compounds with KCNK9 inh; Kir2.1 cells, FluxOR thallium flux fluorescence; inhibition, % at 10 µM; 4,900 tested, 4% active; AID 492993;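 active = thallium signal drop more than 5 SD beyond the mean of the no-compound control wells, seen in both duplicate plates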;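 note: signal is fluorescence rise after thallium addition divided by baseline fluorescence; plate controls were assay buffer only for no effect and full block by chlorpromazine control for full effect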
KCNK9 uninduced: second counter-screen for KCNK9 modulators: effect in non-induced cells; shares compounds with KCNK9 inh; non-induced KCNK9-HEK293, FluxOR thallium flux; inhibition, % at 10 µM; 4,900 tested, 40% active; AID 492997;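 active = thallium signal drop beyond 5 SD of the untreated control mean, on both duplicate plates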;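 note: plate controls were buffer only IC0 wells for no effect and SID17386958 at its maximal inhibitory level for full effect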
Numbers without * were called inactive; i = inactive; / = not tested or not shown. The list is not random: actives were taken first. Their share in the collection is about 4.1%.

SMILES	KCNK9 inh	KCNQ1 pot	KCNK3 inh	hERG rescue	KCNQ1 block	Cl transport mod	KCNK9 block conf	Kir2-1 spec	KCNK9 uninduced
Cc1ccc(S(=O)(=O)N2CCCCC2)cc1C(=O)N(CCc1ccccc1)Cc1ccccc1	-16*	i	i	-14	i	/	79%*	i	43%*
CCCC[n+]1ccn(-c2nc3c([N+](=O)[O-])cccc3n2C)c1	i	i	i	0	i	/	/	/	/
COc1ccccc1NS(=O)(=O)c1cc(NC(=O)C2CCC2)ccc1N1CCCCC1	-8.5*	i	i	-10	i	1.9	34%*	i	26%*
CC(C)n1nnnc1SCC(=O)N1CCN(Cc2ccc3c(c2)OCCO3)CC1	/	/	i	/	/	/	/	/	/
O=C(Nc1c(Cl)cccc1Cl)c1ccc(-c2ccccc2)cc1	-8.5*	i	i	-1	i	1.8	34%*	i	i
CCC1Nc2ncnc(N3CCOCC3)c2N(Cc2ccc(Br)cc2)C1=O (stereo not given)	/	/	i	/	/	/	/	/	/
COc1ccc(N2CCN(Cc3nc4scc(-c5cccs5)c4c(=O)[nH]3)CC2)cc1	i	i	i	-2	i	-0.43	/	/	/
CCCCn1c(N)c(N(CCOC)C(=O)CN(C)S(=O)(=O)c2ccc(F)cc2)c(=O)[nH]c1=O	i	i	i	-7	i	/	/	/	/
COc1ccc(NC(=O)CS(=O)c2cccc(Cl)c2)cc1 (stereo not given)	i	i	i	-12	i	/	/	/	/
CCCNC(=O)c1c(CSc2ccccc2)noc1C(=O)NCc1ccccc1	i	i	i	-9	i	-0.031	/	/	/
O=C(OCC1OC(n2ncc(=O)[nH]c2=O)C(OC(=O)c2ccccc2)C1OC(=O)c1ccccc1)c1ccccc1 (stereo not given)	i	i	i	-24	i	/	i	i	33%*
COC(=O)c1c(N)sc2c1CCN(c1ncc(C(F)(F)F)cc1Cl)C2	-9.4*	i	i	-4	i	-0.51	38%*	i	i
CN(Cc1ccccc1)C(=O)c1ccc(NC(=O)Cc2ccc(NC(=O)C3CCCN(C(=O)C4CC4)C3)cc2)cc1 (stereo not given)	/	/	i	/	/	/	/	/	/
O=C(CSCc1ccc(Br)cc1)Nc1ccc(S(=O)(=O)N2CCOCC2)cc1	i	i	i	-8	i	/	/	/	/
CCCCOC(=O)Nc1nnc(SCCOc2ccc(C)cc2)s1	i	i	i	-13	i	-0.48	i	i	i
COc1ccc(-c2noc(CSc3nnc(Cc4ccccc4)n3-c3ccc(Cl)cc3)n2)cc1	i	i	i	-14	i	/	i	i	i
O=C(CSc1ccc2ccccc2n1)N1CCC(c2noc3ccc(F)cc23)CC1	-9*	i	i	-9	i	-1.3	i	i	i
CC(=O)Nc1ccc2oc(-c3ccccc3Br)nc2c1	i	i	i	-6	i	-0.53	/	/	/
CCc1ccc(N2CC(C(=O)N/N=C/c3ccccc3)CC2=O)cc1 (stereo not given)	i	i	i	-6	i	/	/	/	/
O=C(Nc1ccncc1)c1cc(-c2cccc(Br)c2)nc2ccccc12	i	i	i	-16	i	/	/	/	/
COc1ccc(CN2CCN(CCSc3ccc(C)cc3)CC2)c(OC)c1OC	i	i	i	-2	i	/	i	i	i
COc1ccc(C(=O)C2CCCN(C(=O)c3cccnc3OC)C2)cc1F (stereo not given)	i	i	i	-5	i	/	/	/	/
COC(=O)/C(=C\C=C\c1ccccc1)NC(=O)c1ccccc1	i	i	i	-6	i	/	/	/	/
COC(=O)C1=C(C)NC(C)=C(C(=O)OCC2CCCO2)C1c1ccc(Cl)c([N+](=O)[O-])c1 (stereo not given)	i	i	i	-11	i	/	/	/	/
O=C(N/N=C/c1cccs1)c1cc(-c2cccc3ccccc23)n[nH]1	-13*	i	i	-5	i	-0.78	54%*	i	32%*
SMILES	KCNK9 inh	KCNQ1 pot	KCNK3 inh	hERG rescue	KCNQ1 block	Cl transport mod	KCNK9 block conf	Kir2-1 spec	KCNK9 uninduced
Cc1ccsc1CN(C)CC(=O)Nc1ccccc1C(=O)NC1CC1	/	/	i	/	/	/	/	/	/
COc1ccccc1NC(=O)C12CC3CC(C1)CC(c1ccc(C)cc1)(C3)C2	i	i	i	-12	i	1.5	i	i	i
CCOC(=O)C1CSC2(CCC(c3ccccc3)CC2)N1 (stereo not given)	i	i	i	-11	i	0.65	i	i	i
COc1ccccc1C(=O)C1CCCN(C(=O)c2cc(C(C)C)no2)C1 (stereo not given)	i	i	i	-7	i	-0.7	/	/	/
Cc1nc(C)c(C(=O)OCC(=O)N(C)c2ccccc2)s1	/	/	i	/	/	/	/	/	/
Cc1csc(NC(=O)CSc2nc3ccccc3c3c2CCCC3)n1	i	i	i	-1	i	-0.056	i	i	i
Cc1ccc2c(C)c(C(=O)N3CCCCC3CO)oc2c1C (stereo not given)	i	i	i	-4	i	/	/	/	/
Cc1c2c(nc3ccccc13)CC(C)(C)CC2=O	i	i	i	-12	i	-0.68	/	/	/
COc1ccc(C(=O)NCC(=O)N2CCN(c3ncccn3)CC2)cc1OC	/	/	i	/	/	/	/	/	/
CCn1c(/C=C/c2ccc(O)cc2)nc2ccccc2c1=O	i	i	i	-8	i	/	/	/	/
O=C(NC(=S)Nc1cccc(Cl)c1Cl)C1CC1	i	i	i	-1	i	/	/	/	/
O=C(Nc1ccccc1)OCCCc1ccccc1	i	i	i	-8	i	-3.1	i	i	i
O=C(CCNC(=O)c1ccccc1Cl)Nc1nc(-c2ccc3ccccc3c2)cs1	-8.2*	i	i	-8	i	-0.86	42%*	i	i
C/C(=N\Nc1nc(C(C)(C)C)cs1)c1ccccc1	i	i	i	-6	i	/	i	i	i
Cc1cccc(N2C(=O)C3CCC(c4ccccc4)CC3C2=O)c1 (stereo not given)	i	i	i	-1	i	-0.68	i	i	i
CCOC(=O)C1CCCN(C(=O)c2ccc(Cl)c(S(=O)(=O)N3CCCCC3)c2)C1 (stereo not given)	i	i	i	-7	i	/	i	i	i
COc1cccc2cc(-c3cn4ccc(C)cc4n3)c(=O)oc12	i	i	i	-13	i	-1.3	/	/	/
O=C(c1ccc(Cl)c(S(=O)(=O)N2CCCCCC2)c1)N1CCN(c2ccccn2)CC1	i	i	i	-13	i	-1.4	i	i	i
COc1ccc(CSCC(=O)Nc2ccc(S(=O)(=O)N3CCCCCC3)cc2)cc1	i	i	i	-3	i	-0.65	i	i	i

Screens deposited in PubChem BioAssay by several laboratories.
